Source: ChEMBL document CHEMBL1127475, “Novel amidine-containing peptidyl phosphonates as irreversible inhibitors for blood coagulation and related serine proteases” (J Med Chem, 1994)
One block for each molecule: values may come before it. Active and inactive are the calls of the source. The rule behind the calls is not given here.

Assays:
[1] = target: Prothrombin (Homo sapiens) (UniProt P00734); experiment: The compound was measured for inhibitory activity against human thrombin; NI=No inhibition
In short: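 Human thrombin (0.03–2.3 µM) was incubated with inhibitor (1.7–420 µM, added in Me2SO, 8–12% final) in 0.1 M Hepes, 0.5 M NaCl, pH 7.5, at 25 °C. Timed aliquots were assayed for residual activity with Z-Arg-SBzl (80–90 µM) plus 4,4'-dithiodipyridine at 394 nm. Pseudo-first-order kobs came from ln v0/vt vs time, and kobs/[I] was typically averaged over duplicate or triplicate experiments.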

[2] = target: T1, Serine protease 1 (Bos taurus) (UniProt P00760); experiment: The compound was measured for inhibitory activity against bovine trypsin; NI=No inhibition
T1 sequence (whole entry): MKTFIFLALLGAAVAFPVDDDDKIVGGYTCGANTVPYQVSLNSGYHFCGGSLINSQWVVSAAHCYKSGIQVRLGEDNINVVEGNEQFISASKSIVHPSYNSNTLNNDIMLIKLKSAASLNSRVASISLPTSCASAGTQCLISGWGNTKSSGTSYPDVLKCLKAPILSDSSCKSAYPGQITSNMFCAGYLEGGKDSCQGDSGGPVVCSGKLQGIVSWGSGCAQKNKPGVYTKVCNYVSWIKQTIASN
In short: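 Irreversible inactivation by incubation: enzyme (0.03–2.3 µM) mixed with inhibitor (1.7–420 µM, added in Me2SO, 8–12% final) in 0.1 M Hepes, 0.01 M CaCl2, pH 7.5, at 25 °C. Aliquots were taken over time and residual activity read with Z-Phe-Gly-Arg-NA (100–120 µM) at 410 nm. kobs came from ln v0/vt vs time, and kobs/[I] from the average of duplicate or triplicate runs.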

[3] = target: Prothrombin (Homo sapiens) (UniProt P00734); experiment: The compound was measured for inhibitory activity against human thrombin
In short: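 Human thrombin (0.03–2.3 μM) was incubated at 25 °C with inhibitor (1.7–420 μM) in 0.1 M Hepes, 0.5 M NaCl, pH 7.5, 8–12% Me2SO. Residual activity in withdrawn aliquots was measured with Z-Arg-SBzl (80–90 μM) and 4,4'-dithiodipyridine at 394 nm. kobs from ln v0/vt vs time; kobs/[I] typically averaged from duplicate or triplicate experiments.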

[4] = target: T1, Serine protease 1 (Bos taurus); experiment: The compound was measured for inhibitory activity against bovine trypsin
In short: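 Inactivation by incubation: enzyme (0.03–2.3 μM) with inhibitor (1.7–420 μM) added from Me2SO (8–12% final) in 0.1 M Hepes, 0.01 M CaCl2, pH 7.5, 25 °C. Aliquots withdrawn over time; residual activity read with Z-Phe-Gly-Arg-NA (100–120 μM) at 410 nm. kobs from ln v0/vt vs time; kobs/[I] typically averaged from duplicate or triplicate runs.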

[5] = target: T2, Coagulation factor XII (Homo sapiens) (UniProt P00748); experiment: (§1) The compound was measured for inhibitory activity against human coagulation factor XII
T2 sequence (whole entry): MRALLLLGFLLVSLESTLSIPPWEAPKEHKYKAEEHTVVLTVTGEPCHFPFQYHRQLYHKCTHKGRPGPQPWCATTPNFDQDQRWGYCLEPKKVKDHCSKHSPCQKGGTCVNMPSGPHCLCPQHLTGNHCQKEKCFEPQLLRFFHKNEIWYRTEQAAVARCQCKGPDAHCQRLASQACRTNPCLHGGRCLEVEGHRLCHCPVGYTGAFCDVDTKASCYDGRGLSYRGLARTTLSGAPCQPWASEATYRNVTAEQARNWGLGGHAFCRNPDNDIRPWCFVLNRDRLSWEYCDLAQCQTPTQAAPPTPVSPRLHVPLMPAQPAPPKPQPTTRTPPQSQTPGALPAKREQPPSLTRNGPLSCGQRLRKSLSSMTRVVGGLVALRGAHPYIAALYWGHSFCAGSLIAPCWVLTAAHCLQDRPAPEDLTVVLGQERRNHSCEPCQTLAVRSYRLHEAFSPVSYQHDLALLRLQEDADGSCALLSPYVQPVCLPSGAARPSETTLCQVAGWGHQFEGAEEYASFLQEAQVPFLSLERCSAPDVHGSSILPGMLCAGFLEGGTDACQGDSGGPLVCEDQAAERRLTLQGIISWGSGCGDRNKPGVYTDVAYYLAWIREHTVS
In short: (§2)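 Enzymes (plasma kallikrein and factor XIIa of human origin) at 0.03–2.3 μM were incubated at 25 °C with inhibitor (1.7–420 μM) in 0.1 M Hepes, 0.01 M CaCl2, pH 7.5, 8–12% Me2SO. Timed aliquots were assayed for residual activity with Z-Arg-SBzl (80–90 μM) plus 4,4'-dithiodipyridine, read at 394 nm. Pseudo-first-order kobs came from ln v0/vt vs time; kobs/[I] typically averaged from duplicate or triplicate runs.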

[6] = target: Plasma kallikrein (Homo sapiens) (UniProt P03952); experiment: The compound was measured for inhibitory activity against human plasma kallikrein; type: cell-free; in short: as §2
Prothrombin (Bos taurus) = Prothrombin (Bos taurus) (UniProt P00735); experiment: (§3) The compound was measured for inhibitory activity against bovine thrombin
[7] = target: T3, Coagulation factor XII (Bos taurus) (UniProt P98140); experiment: as §1; in short: as §2
T3 sequence (whole entry): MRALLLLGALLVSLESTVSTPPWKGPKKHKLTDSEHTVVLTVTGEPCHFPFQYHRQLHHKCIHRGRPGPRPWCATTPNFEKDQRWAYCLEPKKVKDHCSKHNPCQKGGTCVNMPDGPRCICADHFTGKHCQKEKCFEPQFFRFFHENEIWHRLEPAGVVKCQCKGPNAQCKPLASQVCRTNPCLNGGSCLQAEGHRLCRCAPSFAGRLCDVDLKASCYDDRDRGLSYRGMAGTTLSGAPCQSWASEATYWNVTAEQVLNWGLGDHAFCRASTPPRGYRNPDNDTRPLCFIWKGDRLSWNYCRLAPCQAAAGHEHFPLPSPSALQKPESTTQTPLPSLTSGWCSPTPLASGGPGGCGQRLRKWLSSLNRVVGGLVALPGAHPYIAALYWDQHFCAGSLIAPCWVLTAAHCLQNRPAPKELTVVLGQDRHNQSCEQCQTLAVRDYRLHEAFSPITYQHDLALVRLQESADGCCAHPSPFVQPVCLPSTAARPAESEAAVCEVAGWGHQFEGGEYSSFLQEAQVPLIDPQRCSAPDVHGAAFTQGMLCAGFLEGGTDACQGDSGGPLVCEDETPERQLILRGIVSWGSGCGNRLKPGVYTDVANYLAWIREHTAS

[8] = target: Prothrombin (Homo sapiens) (UniProt P00734); experiment: as §3

Plasma kallikrein (Homo sapiens), sequence (P03952 20-390 limits assumed): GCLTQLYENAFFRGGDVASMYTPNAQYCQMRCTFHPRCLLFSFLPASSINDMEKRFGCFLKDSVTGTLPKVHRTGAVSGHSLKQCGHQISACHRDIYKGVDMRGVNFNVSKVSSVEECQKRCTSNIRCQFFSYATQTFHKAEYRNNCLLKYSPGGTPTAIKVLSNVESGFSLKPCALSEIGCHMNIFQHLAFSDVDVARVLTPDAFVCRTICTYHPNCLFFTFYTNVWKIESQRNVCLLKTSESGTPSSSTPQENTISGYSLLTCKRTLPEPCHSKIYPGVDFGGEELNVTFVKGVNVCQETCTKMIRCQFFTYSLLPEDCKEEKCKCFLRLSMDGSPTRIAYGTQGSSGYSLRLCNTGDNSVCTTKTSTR
Plasma kallikrein (Homo sapiens), sequence (P03952 391-638 limits assumed): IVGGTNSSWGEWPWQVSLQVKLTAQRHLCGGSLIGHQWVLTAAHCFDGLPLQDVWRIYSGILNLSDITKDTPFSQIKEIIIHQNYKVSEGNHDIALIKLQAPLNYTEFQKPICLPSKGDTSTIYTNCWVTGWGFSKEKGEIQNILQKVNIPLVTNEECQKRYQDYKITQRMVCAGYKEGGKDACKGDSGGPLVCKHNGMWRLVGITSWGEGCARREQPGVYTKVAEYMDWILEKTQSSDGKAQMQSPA

K obs / 1 [1]: inactive
K obs / 1 [2]: inactive
SMILES: CCOP(=O)(OCC)[C@H](Cc1ccc(C(=N)N)cc1)NC(=O)[C@@H]1CCCN1C(=O)OCc1ccccc1

SMILES: N=C(N)c1ccc(C[C@H](NC(=O)[C@@H]2CCCN2C(=O)[C@@H](N)Cc2ccccc2)P(=O)(Oc2ccccc2)Oc2ccccc2)cc1
K obs / 1 [3]: 54 M⁻¹ s⁻¹
K obs / 1 [4]: 50 M⁻¹ s⁻¹

SMILES: CC(=O)N[C@H](Cc1ccccc1)C(=O)N1CCC[C@H]1C(=O)N[C@@H](CCCN=C(N)N)P(=O)(Oc1ccccc1)Oc1ccccc1
K obs / 1 [3]: 1200 M⁻¹ s⁻¹

SMILES: N=C(N)c1ccc(C(NC(=O)[C@@H]2CCCN2C(=O)OCc2ccccc2)P(=O)(Oc2ccccc2)Oc2ccccc2)cc1 (some centres undefined)
K obs / 1 [3]: 20 M⁻¹ s⁻¹
K obs / 1 [5]: 2.6 M⁻¹ s⁻¹
K obs / 1 [6]: 60 M⁻¹ s⁻¹
K obs / 1 (Prothrombin (Bos taurus)): 70 M⁻¹ s⁻¹
K obs / 1 [4]: 100 M⁻¹ s⁻¹

SMILES: CC(C)(C)OC(=O)N[C@@H](Cc1ccccc1)C(=O)N1CCC[C@H]1C(=O)NC(c1ccc(C(=N)N)cc1)P(=O)(Oc1ccccc1)Oc1ccccc1 (some centres undefined)
K obs / 1 [3]: 11000 M⁻¹ s⁻¹
K obs / 1 [5]: 52 M⁻¹ s⁻¹
K obs / 1 [6]: 160 M⁻¹ s⁻¹
K obs / 1 (Prothrombin (Bos taurus)): 12000 M⁻¹ s⁻¹
K obs / 1 [4]: 2200 M⁻¹ s⁻¹

SMILES: N=C(N)c1ccc(C(NC(=O)OCc2ccccc2)P(=O)(Oc2ccccc2)Oc2ccccc2)cc1 (centres undefined)
K obs / 1 [3]: 80 M⁻¹ s⁻¹
K obs / 1 [5]: 20 M⁻¹ s⁻¹
K obs / 1 [6]: 18000 M⁻¹ s⁻¹
K obs / 1 (Prothrombin (Bos taurus)): 170 M⁻¹ s⁻¹

SMILES: N=C(N)c1ccc(C[C@H](NC(=O)OCc2ccccc2)P(=O)(Oc2ccccc2)Oc2ccccc2)cc1
K obs / 1 [3]: 0.2 M⁻¹ s⁻¹
K obs / 1 [4]: 24 M⁻¹ s⁻¹

SMILES: CC(C)(C)OC(=O)N[C@@H](Cc1ccccc1)C(=O)N1CCC[C@H]1C(=O)N[C@@H](Cc1ccc(C(=N)N)cc1)P(=O)(Oc1ccccc1)Oc1ccccc1
K obs / 1 [3]: 0.7 M⁻¹ s⁻¹
K obs / 1 [4]: 130 M⁻¹ s⁻¹

SMILES: N=C(N)c1ccc(C(NC(=O)CNS(=O)(=O)c2ccc3ccccc3c2)P(=O)(Oc2ccccc2)Oc2ccccc2)cc1 (centres undefined)
K obs / 1 [7]: 25 M⁻¹ s⁻¹
K obs / 1 [6]: 960 M⁻¹ s⁻¹
K obs / 1 [8]: 170 M⁻¹ s⁻¹
K obs / 1 [4]: 470 M⁻¹ s⁻¹

SMILES: N=C(N)c1ccc(C[C@H](N)P(=O)(Oc2ccccc2)Oc2ccccc2)cc1
K obs / 1 [3]: 2.2 M⁻¹ s⁻¹
K obs / 1 [4]: 32 M⁻¹ s⁻¹

SMILES: N=C(N)c1ccc(C(NC(=O)[C@@H]2CCCN2C(=O)[C@@H](N)Cc2ccccc2)P(=O)(Oc2ccccc2)Oc2ccccc2)cc1 (some centres undefined)
K obs / 1 [3]: 700 M⁻¹ s⁻¹
K obs / 1 [5]: 2.8 M⁻¹ s⁻¹
K obs / 1 [6]: 250 M⁻¹ s⁻¹
K obs / 1 (Prothrombin (Bos taurus)): 730 M⁻¹ s⁻¹
K obs / 1 [4]: 110 M⁻¹ s⁻¹
